Experimental data reported in ChEMBL document CHEMBL1140662, “Benzo[b]thiophene-based histone deacetylase inhibitors” (Bioorg Med Chem Lett, 2007).
pIC50: −log10 of the molar value.

Tests used:
Histone deacetylase 1 [1] = target: T1, Histone deacetylase 1 (Homo sapiens, UniProt Q13547); experiment: Inhibition of HDAC1
How it was run: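 Epitope-tagged human HDAC1 complex, immuno-purified from stably expressing mammalian cells, tested against a commercial HDAC substrate. IC50 values are means of three experiments.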

[2] = Antiproliferative activity against mouse SC9 cells; type: functional, cell-based
How it was run: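 Murine erythroleukemia SC-9 cells were exposed to vehicle or increasing compound concentrations for 48 h, and proliferation was read by MTS assay. IC50 values are means of three experiments.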

Histone deacetylase 1 [3] = target: T1, Histone deacetylase 1; experiment: Inhibition of HDAC1 at 10 uM

T1 sequence (Q13547 whole entry): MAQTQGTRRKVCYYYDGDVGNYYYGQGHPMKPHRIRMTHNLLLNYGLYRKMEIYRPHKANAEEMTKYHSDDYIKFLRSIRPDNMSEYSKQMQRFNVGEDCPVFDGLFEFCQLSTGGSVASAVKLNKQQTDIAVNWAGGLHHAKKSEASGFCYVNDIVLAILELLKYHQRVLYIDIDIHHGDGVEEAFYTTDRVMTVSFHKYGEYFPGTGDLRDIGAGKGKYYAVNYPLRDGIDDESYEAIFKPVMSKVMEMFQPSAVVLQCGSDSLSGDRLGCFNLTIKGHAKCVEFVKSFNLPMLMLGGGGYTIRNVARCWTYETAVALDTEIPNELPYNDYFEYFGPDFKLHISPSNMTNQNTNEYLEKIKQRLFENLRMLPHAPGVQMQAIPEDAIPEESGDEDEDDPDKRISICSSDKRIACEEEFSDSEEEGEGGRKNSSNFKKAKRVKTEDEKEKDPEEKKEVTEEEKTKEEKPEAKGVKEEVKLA

Row | SMILES | pIC50 (Histone deacetylase 1 [1]) | pIC50 [2] | inhibition (Histone deacetylase 1 [3]) [%]
1 | O=C(NO)c1cccs1 | 5.18 |  | 
2 | O=C(NO)c1cc2ccc(CNCCc3ccccc3)cc2s1 | 6.89 | 6.34 | 
3 | O=C(CCc1ccccc1)Nc1ccc2cc(C(=O)NO)sc2c1 | 7.26 | 5.25 | 
4 | COc1ccc(CC(=O)Nc2ccc3cc(C(=O)NO)sc3c2)cc1 | 7.70 | 6.69 | 
5 | O=C(Nc1ccc2cc(C(=O)NO)sc2c1)c1ccccc1 |  | 5.54 | 
6 | O=C(Cc1ccccc1)NCc1ccc2cc(C(=O)NO)sc2c1 | 7.15 | 5.91 | 
7 | O=C(NO)c1cc2cc(CNc3ccccc3)ccc2s1 | 6.76 | 5.31 | 
8 | O=C(NO)c1cc2ccc(CNCc3ccccc3)cc2s1 | 7.30 | 6.80 | 
9 | CC[C@H](C(=O)Nc1ccc2cc(C(=O)NO)sc2c1)c1ccccc1 | 7.70 | 6.85 | 
10 | O=C(Cc1ccccc1)Nc1ccc2cc(C(=O)NO)sc2c1 | 8.00 | 6.66 | 
11 | O=C(Cc1ccc(F)cc1)Nc1ccc2cc(C(=O)NO)sc2c1 | 7.70 | 6.64 | 
12 | O=C(NO)c1cc2ccc(CNc3ccccc3)cc2s1 | 7.35 | 5.75 | 
13 | O=C(NCc1ccccc1)c1ccc2cc(C(=O)NO)sc2c1 | 7.26 | 5.96 | 
14 | O=C(NCc1ccc2cc(C(=O)NO)sc2c1)c1ccccc1 | 8.00 | 6.72 | 
15 | O=C(Cc1ccccc1)Nc1ccc2sc(C(=O)NO)cc2c1 | 7.52 | 5.93 | 
16 | O=C(NO)c1cc2cc(CNCc3ccccc3)ccc2s1 |  | 6.32 | 
17 | O=C(NCc1ccccc1)c1ccc2sc(C(=O)NO)cc2c1 | 7.12 | 5.77 | 
18 | CCC(C(=O)Nc1ccc2cc(C(=O)NO)sc2c1)c1ccccc1 (stereo unspecified) | 7.40 | 6.65 | 
19 | O=C(NCCc1ccccc1)c1ccc2sc(C(=O)NO)cc2c1 | 6.81 | 5.27 | 
20 | O=C(Nc1ccccc1)c1ccc2sc(C(=O)NO)cc2c1 | 6.22 | 5.21 | 
21 | O=C(NC(c1ccccc1)c1ccccc1)c1ccc2cc(C(=O)NO)sc2c1 | 6.55 | 5.53 | 
22 | COC(=O)c1ccc2cc(C(=O)NO)sc2c1 |  | 4.86 | 
23 | O=C(NO)c1cc2cc(CNCCc3ccccc3)ccc2s1 | 6.70 | 6.02 | 
24 | CC[C@@H](C(=O)Nc1ccc2cc(C(=O)NO)sc2c1)c1ccccc1 | 7.22 | 6.28 | 
25 | O=C(NO)c1csc2ccccc12 |  |  | 38
26 | O=C(NO)c1ccsc1 | 5.01 |  | 
